Pf gametocyte: late stage P. falciparum gametocyte viability inhibitors, primary screen, ATP luminescence, HTS; hit rate 0.065% among 150,000; inhibition, % at 10.9 µM; P. falciparum stage V gametocytes, 24 h;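 active means inhibition above the mean plus 3 SD of compounds within the control limits, set per campaign, cut at about 38% in these data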
NF-kB neuron act: activators of NF-kB expression in neurons, primary screen, cell-based, HTS; human neuronal cells, NF-kB reporter expression; stronger effect = higher value; fold change at 12.5 µM; hit rate 1.6% among 190,000; AID 1239, 2008; in the data active means fold change above about 3.3
STAT1 activator: STAT1 signaling activators, primary screen, cell-based, HTS, luciferase reporter; NIH 3T3 STAT1-luciferase reporter, IFN-gamma, luminescence; 100% = IFN-gamma alone, no compound; activation (% of control), % at 5.5 µM; hit rate 2.6% among 200,000; AID 932, 2007;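 active means activation above the screen-wide mean activation plus 3 SD, cut at about 130% in these data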
FLuc inhib CS: firefly luciferase enzyme inhibitors, primary screen, artefact control for luciferase-based inhibitor screens, biochemical, luminescence, ATPLite; Luciferin 4-monooxygenase (Photinus pyralis), P08659; 10 min; inhibition, % at 10 µM; hit rate 1.5% among 200,000;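 active means inhibition above about 50% when tested at 10 µM, limit read from the data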
Target sequence (P08659 whole entry, looked up): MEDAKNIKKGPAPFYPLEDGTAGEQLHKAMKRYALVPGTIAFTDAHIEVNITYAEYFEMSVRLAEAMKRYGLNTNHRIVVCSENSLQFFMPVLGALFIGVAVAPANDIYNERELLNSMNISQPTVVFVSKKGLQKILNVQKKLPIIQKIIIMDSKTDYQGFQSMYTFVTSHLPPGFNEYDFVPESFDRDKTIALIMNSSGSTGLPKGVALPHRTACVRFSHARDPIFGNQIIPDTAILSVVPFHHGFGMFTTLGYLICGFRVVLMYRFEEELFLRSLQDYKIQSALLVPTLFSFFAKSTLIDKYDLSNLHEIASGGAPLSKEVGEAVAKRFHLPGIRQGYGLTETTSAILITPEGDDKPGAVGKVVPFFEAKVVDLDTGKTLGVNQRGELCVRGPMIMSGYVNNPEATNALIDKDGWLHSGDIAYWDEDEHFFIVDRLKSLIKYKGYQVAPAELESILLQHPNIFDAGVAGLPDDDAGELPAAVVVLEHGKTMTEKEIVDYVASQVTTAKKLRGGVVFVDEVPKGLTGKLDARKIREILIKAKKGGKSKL
APP 5'UTR act: activators of APP 5'UTR luciferase reporter, primary screen, SH-SY5Y cells | SH-SY5Y APP 5'UTR luciferase reporter, luminescence; zero percent = DMSO vehicle wells | activation, % at 2 µM | hit rate 1% among 190,000 | AID 1276, 2008;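 active means activation above a set limit, based on mean plus 3 SD of controls, cut at about 140% in these data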
FLuc stim CS: FLuc activators, initial screening, artefact control for FLuc-dependent activation tests, biochemical, ATPlite luminescence. ATPlite luciferase biochemical, 10 min; 0 = ATP-free wells, 1 = DMSO control. activation factor at 10 µM. 200,000 tested, under 10 active;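 active means luciferase activation factor, scaled between plate controls, of at least 2 with compound at 10 µM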
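Material: luciferase plus luciferin reagent, cell-free. Medium: PBS buffer for ATP. Also added: ATP substrate, dispensed from a 10.24 µM working solution in PBS. Doses: test compounds dosed from 2 mM stocks in 100% DMSO. Incubation: 10 min post-reagent at room temperature. Technique: light output (luminescence). Read-out basis: luminescence gain marking luciferase activators.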
STAT1 activ conf: STAT1 signaling activators, confirmation, cell-based, HTS, luciferase reporter | shares compounds with STAT1 activator | NIH 3T3 STAT1-luciferase reporter, IFN-gamma potentiation, luminescence; 100% = IFN-gamma EC80 alone, no compound | activation (% of control), % at 5.7 µM | hit rate 97% among 1,200 | AID 1262, 2008;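 active means activation above a set limit carried over from the earlier primary STAT1 screen, cut at about 140% in these data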
NFkB act STAT1ct: NF-kB reporter activators, TNF-alpha stimulated, counter-screen for STAT1 activator project, cell-based, HEK293T, luciferase luminescence. shares compounds with STAT1 activator. 100% = TNF-alpha with vehicle only. activation (% of control), % at 5.7 µM. hit rate 43% among 1,200;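 active means activation above the mean of solvent-only control wells plus 3 SD, set per campaign, cut at about 130% in these data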;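 further: TNF-alpha given at a submaximal dose yielding about 80% of full reporter signal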
STAT3 act STAT1c: STAT3 reporter activation by STAT1 hits, confirmation, counter-screen for STAT1 activator project, U3A cells, luciferase, luminescence; activation (% of control), % at 5.7 µM; IL-6; cells lack STAT1; 100 = IL-6 alone, no compound effect; shares compounds with STAT1 activator; hit rate 46% among 1,200;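 active means activation above the solvent-only control well mean plus 3 SD, set per plate batch, cut at about 110% in these data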;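 further: higher means more STAT3 reporter activation so hits are non-selective activators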
Large screens that a line does not name were inactive (follow-up assays come after a bar, where shown). Hits are enriched below; roughly 3.5% of the tested compounds scored in any of these assays.

O=C(CC(=O)c1ccccc1)Nc1ccc2c(c1)OCCO2	NF-kB neuron act 3.9, STAT1 activator 159 (no result: Pf gametocyte) | STAT1 activ conf 192 | NFkB act STAT1ct inactive | STAT3 act STAT1c 117
O=C(CCCc1ccccc1)Nc1ccc2c(c1)OCCO2	NF-kB neuron act 8, STAT1 activator 151, APP 5'UTR act 203 (no result: Pf gametocyte) | STAT1 activ conf 162 | NFkB act STAT1ct inactive | STAT3 act STAT1c 119
O=C(N/N=C/c1ccc(Br)cc1)c1ccc(Br)o1	NF-kB neuron act 3.5, STAT1 activator 159, FLuc inhib CS 58 | STAT1 activ conf 190 | NFkB act STAT1ct 137 | STAT3 act STAT1c 113
CCCC1C2CN(C(C)C)CC=C2C(C#N)=C(N)C1(C#N)C#N (stereo unspecified)	none (no result: Pf gametocyte)
C(=C\c1ccccc1)/C=N/Nc1nc2ccccc2s1	STAT1 activator 158, APP 5'UTR act 179 (no result: Pf gametocyte) | STAT1 activ conf 238 | NFkB act STAT1ct 141 | STAT3 act STAT1c 129
N/C(=N\OC(=O)COc1ccccc1)c1ccncc1	none (no result: NF-kB neuron act, STAT1 activator, FLuc inhib CS, APP 5'UTR act, FLuc stim CS)
CSc1ncccc1C(=O)OCc1cccc([N+](=O)[O-])c1	none
NC(=O)c1c(NC(=O)c2cc3ccccc3o2)sc2c1CCC2	STAT1 activator 181, FLuc inhib CS 66 | STAT1 activ conf 196 | NFkB act STAT1ct inactive | STAT3 act STAT1c 118
CCOC(=O)CSc1nc2cc(C)cc(C)c2cc1C#N	none
CCn1c(-c2sc(-c3ccccc3)nc2C)n[nH]c1=S	none
CSc1ccc(/C=N/NC(=O)c2sccc2C)cc1	NF-kB neuron act 4.1, STAT1 activator 192, APP 5'UTR act 219 | STAT1 activ conf 249 | NFkB act STAT1ct inactive | STAT3 act STAT1c inactive
CCCNC(=O)/C=C/C(=O)O	none (no result: Pf gametocyte)
O=C1c2ccccc2C(=O)N1CCSc1nncs1	none (no result: Pf gametocyte)
Cc1ccc(OCC(=O)NC2=NCCS2)cc1	none (no result: Pf gametocyte)
OCCOCCNc1ncnc2c1cnn2-c1ccc(Cl)cc1	NF-kB neuron act 4.6, STAT1 activator 157, APP 5'UTR act 140 | STAT1 activ conf 225 | NFkB act STAT1ct 133 | STAT3 act STAT1c 116
N/C(=N\NC(=O)c1ccccc1Cl)c1cc2ccccc2oc1=O	none
CCc1ccc(C2=NN(S(C)(=O)=O)C(c3cccs3)C2)cc1 (stereo unspecified)	NF-kB neuron act 8.4, STAT1 activator 156, APP 5'UTR act 182 | STAT1 activ conf 218 | NFkB act STAT1ct 142 | STAT3 act STAT1c 129
O=C(/C=C/c1ccco1)Nc1ccccn1	STAT1 activator 152, FLuc inhib CS 69 (no result: Pf gametocyte) | STAT1 activ conf 177 | NFkB act STAT1ct inactive | STAT3 act STAT1c inactive
Cc1csc(NC(=O)CS(=O)(=O)Cc2ccccc2)n1	none
Nc1nc2ccccc2n1/N=C/c1ccc(-c2ccccc2)o1	STAT1 activator 155 | STAT1 activ conf 160 | NFkB act STAT1ct inactive | STAT3 act STAT1c inactive
CCn1c(O)c(C=Nc2ccccc2)sc1=S	NF-kB neuron act 3.4, STAT1 activator 176, APP 5'UTR act 191 | STAT1 activ conf 206 | NFkB act STAT1ct 139 | STAT3 act STAT1c 111
Cc1ccc(C(c2nnnn2CC2CCCO2)N2CCN(Cc3ccccc3)CC2)cc1 (stereo unspecified)	none
CCN(CC)c1ccc(/C=C(/C#N)c2nc3ccccc3[nH]2)c(OC(C)C)c1	none (no result: Pf gametocyte)
CCOC(=O)CSc1nc2cc(C)ccc2cc1C#N	NF-kB neuron act 7.1, STAT1 activator 153 (no result: Pf gametocyte) | STAT1 activ conf 213 | NFkB act STAT1ct 139 | STAT3 act STAT1c inactive
Cc1ccc(C(O)c2nc3ccccc3n2C(C)C)cc1 (stereo unspecified)	none
Nc1ccccc1Nc1cc(-c2ccccc2)[nH]n1	NF-kB neuron act 4.7, STAT1 activator 225 | STAT1 activ conf 179 | NFkB act STAT1ct inactive | STAT3 act STAT1c inactive
Cc1[nH]c2ccccc2c1C(=O)CSC(=S)N(C)C1CCCCC1	none
Cc1csc(NC(=O)c2ccccc2C(=O)O)n1	none
C=CCn1c(SCC(N)=O)nc2scc(-c3ccc(C)o3)c2c1=O	STAT1 activator 155, APP 5'UTR act 167 (no result: Pf gametocyte) | STAT1 activ conf 202 | NFkB act STAT1ct 138 | STAT3 act STAT1c 129
CC(C)OCCCn1c(SCC(=O)N2CCc3ccccc32)nc2ccccc2c1=O	none
Fc1ccccc1N1CCN(c2cnc3ccccc3n2)CC1	NF-kB neuron act 6.3, STAT1 activator 168 (no result: Pf gametocyte, APP 5'UTR act) | STAT1 activ conf 245 | NFkB act STAT1ct inactive | STAT3 act STAT1c inactive
Cc1nc2ccccc2n1CC(=O)c1ccc(O)c(O)c1	none (no result: NF-kB neuron act, STAT1 activator, FLuc inhib CS, APP 5'UTR act, FLuc stim CS)
O=C(NC(=S)Nc1ccc2c(c1)OCCO2)c1cccc(Br)c1	NF-kB neuron act 4.8, STAT1 activator 153 | STAT1 activ conf 176 | NFkB act STAT1ct 133 | STAT3 act STAT1c 118
Cn1c(/C=C/c2ccc([N+](=O)[O-])o2)nc2ccccc2c1=O	STAT1 activator 212 (no result: Pf gametocyte) | STAT1 activ conf inactive | NFkB act STAT1ct 134 | STAT3 act STAT1c inactive
O=[N+]([O-])c1ccc(F)cc1OCc1nc(-c2cccs2)no1	NF-kB neuron act 6.4, STAT1 activator 172, APP 5'UTR act 156 | STAT1 activ conf 203 | NFkB act STAT1ct 145 | STAT3 act STAT1c 120
CCOC(=O)CSc1nc2ccc(C)cc2cc1C#N	NF-kB neuron act 4.3, STAT1 activator 157 (no result: APP 5'UTR act) | STAT1 activ conf 221 | NFkB act STAT1ct 142 | STAT3 act STAT1c inactive
O=[N+]([O-])c1ccccc1OCc1nc(-c2cccs2)no1	NF-kB neuron act 7.6, STAT1 activator 180, APP 5'UTR act 185 | STAT1 activ conf 226 | NFkB act STAT1ct 142 | STAT3 act STAT1c 122
CCn1c(O)c(/C=C2\C=Nc3ccccc32)sc1=O	STAT1 activator 178, APP 5'UTR act 154 | STAT1 activ conf 175 | NFkB act STAT1ct 140 | STAT3 act STAT1c 126
COc1cc(C(=O)N=c2sc3ccccc3n2C)cc(OC)c1OC	none
Cc1ccc(C2=NCCn3nc4cc([N+](=O)[O-])ccc4c32)cc1	none (no result: NF-kB neuron act, STAT1 activator, FLuc inhib CS, APP 5'UTR act, FLuc stim CS)
Cc1ccc2c(CC(=O)Nc3cccc(S(=O)(=O)N4CCOCC4)c3)coc2c1	none
